Laboratory results reported in paper PMC5365239 (Chemical Science, 2016).

How the values were obtained:
[1] = tested on: OVCAR5 cells; test: MTS cytotoxicity assay after CuAAC reaction / GSH depletion; type: cell-based, human; settings: low concentration (20 μM) BSO
Outline: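 HPG-incorporated OVCAR5 cells were exposed 10 min to CuAAC reaction mixtures. They were then returned to RPMI-1640 for 24 hours before viability was read by MTS assay. For GSH depletion, cells were first held 24 hours in RPMI-1640 containing 20 μM BSO before HPG incorporation.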

[2] = tested on: cellular GSH; test: Cellular GSH concentration by LC-ESI-MS/MS after NEM alkylation; type: cell-based, human; settings: OVCAR5, 20 μM BSO
Outline: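 Adherent OVCAR5 cells held in RPMI-1640 with 20 μM BSO for 24 hours before HPG incorporation. Cellular GSH was alkylated with NEM and then quantified by LC-ESI-MS/MS.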

[3] = Cu^I-ligand dissociation constant, competition assay with bicinchoninic acid; type: binding; settings: read-out: Dissociation constant (KD) of Cu^I-ligand; BCA competition assay

| SMILES | Cytotoxicity of GSH depletion (in words) [1] | Cellular GSH concentration ([2]; 24 h) | Reduction of the cellular GSH level ([2]; 24 hours) | Kd [3] |
| --- | --- | --- | --- | --- |
| CCCCS(=N)(=O)CCC(N)C(=O)O (stereo not shown) [BSO, buthionine sulfoximine] | No cytotoxicity | 4.9 ± 0.4 µM | 99.7% | – |
| N[C@@H](CCC(=O)N[C@@H](CS)C(=O)NCC(=O)O)C(=O)O [GSH, reduced glutathione] | – | – | – | 31 pM |
